Reference: the RNAGym collection of RNA variant scans (doi:10.1126/science.aae0568)
Fewer inactive variants are shown than the library holds.

B1: tRNA (parent)
chain: GUUCCGUUGGCGUAAUGGUAACGCGUCUCCCUCCUAAGGAGAAGACUGCGGGUUCGAGUCCCGUACGGAACG

Variants of: B1
Test: yeast fitness relative to wild type (ratio to wild type); higher = fitter; tRNA-Arg(CCU), competitive growth, 37 C, YPD
In short: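 Amplicons of the tRNA-Arg(CCU) gene were sequenced, 100-nucleotide paired-end, from the start population and from each end population of a pooled yeast competition. The competition, in six parallel replicates, lasted 24 hours in YPD at 37°C. Fitness relative to wild type was calculated from changes in genotype frequencies. Genotypes had to have ≥ 100 starting reads, and estimates < 0.5 were set to 0.5.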

Variant	yeast fitness
C5G A14U U16C G18C U32A G58A	0.542
C5G A15C C22A G63A A65G	≤ 0.5
C5G A15C G58A G67C	≤ 0.5
C5G A15C U32C C46U U53G	≤ 0.5
C5G A15G	0.819
C5G A15G C24G U32A C34G G68A A69U A70U	0.516
C5G A15G C24G U32A C34G U64C G68A A69U A70U	≤ 0.5
C5G A15G U16A A20G U28A C30A C33A A36U U47C A69C	≤ 0.5
C5G A15U A69U	0.698
C5G A15U C29G	≤ 0.5
C5G A15U G63A	0.551
C5G A15U U28C	≤ 0.5
C5G A15U U35A	0.696
C5G A15U U53A	≤ 0.5
C5G A20C	0.813
C5G A20C A42U G44A C61G	≤ 0.5
C5G A20C C22U C24U C55U	≤ 0.5
C5G A20C C29G G38C	0.529
C5G A20C C33U C62G	≤ 0.5
C5G A20C U54A	0.616
C5G A20G A36C A70C	≤ 0.5
C5G A20G A37G C46G A57C	≤ 0.5
C5G A20G A40G G44A C46G C60G C61U G63A	≤ 0.5
C5G A20G A65U	0.652

Variant	yeast fitness
C5G A20G C62U C66G	0.663
C5G A20U A57U	≤ 0.5
C5G A20U C30U	≤ 0.5
C5G A20U G25A C31U G41A C55G	≤ 0.5
C5G A20U G56A	0.572
C5G A21C A45G A57G G68A	≤ 0.5
C5G A21C C61A	≤ 0.5
C5G A21C U54A A57G	≤ 0.5
C5G A21G	0.997
C5G A21G C24U G68A	0.71
C5G A21G G41A	0.503
C5G A21G G44A	0.59
C5G A21G G51A	0.617
C5G A21G U32C C49G A65G	0.553
C5G A21U C27U U28G C33G A36G	≤ 0.5
C5G A36C A42G C55U C62G A69U	≤ 0.5
C5G A36G A43U	0.549
C5G A36U A42G A57C	≤ 0.5
C5G A36U C46G C62A A69C	≤ 0.5
C5G A36U C66U	≤ 0.5
C5G A36U G41A	≤ 0.5
C5G A36U G41A A65U	0.549
C5G A36U U59G A65U	≤ 0.5
C5G A37U C55G C61G C66G	0.623

Variant	yeast fitness
C5G A40C	0.638
C5G A42C G51C A65G	≤ 0.5
C5G A42G	0.701
C5G A42G C49G A70U	≤ 0.5
C5G A43C	0.744
C5G A43G A70G	0.537
C5G A43U	0.719
C5G A43U C61G	≤ 0.5
C5G A43U C66U A69U	≤ 0.5
C5G A43U U64C	0.703
C5G A45C U54G	0.622
C5G A57C	0.716
C5G A65C	0.775
C5G A65U C66G	≤ 0.5
C5G C11A A14G G25C C29G	0.517
C5G C11A A14G G25C C29G A57U C66U	≤ 0.5
C5G C11A A20C C29U	≤ 0.5
C5G C11A A40C U59C	≤ 0.5
C5G C11A A40C U64C	≤ 0.5
C5G C11G A14U A15U A69C	≤ 0.5
C5G C11G A14U A15U C29A C60G	≤ 0.5
C5G C11G A15C A65C	≤ 0.5
C5G C11G A15U U54C C61G A70C	≤ 0.5
C5G C11G A42C C49U C62A	≤ 0.5

Variant	yeast fitness
C5G C11G C27G G67U	≤ 0.5
C5G C11G C31G	≤ 0.5
C5G C11G C34U	0.576
C5G C11U A42G C49U	0.548
C5G C11U A42U G68A	≤ 0.5
C5G C11U A45C	≤ 0.5
C5G C11U C22A	≤ 0.5
C5G C11U C29A	0.53
C5G C11U C31U	0.676
C5G C11U G25C G52U	0.618
C5G C22A A37G	≤ 0.5
C5G C22A A37G G50C	0.55
C5G C22U C27U A36G	≤ 0.5
C5G C22U U26A A65U	≤ 0.5
C5G C24A	0.96
C5G C24G	0.604
C5G C24G A40U	0.57
C5G C24G C30G C31U U35A A36U G44A C60U A70C	≤ 0.5
C5G C24U C27A G51C G56C	≤ 0.5
C5G C24U U26C C31U	0.749
C5G C27A A37C C55G	≤ 0.5
C5G C27G C33U G56A A69U	0.52
C5G C27G C34G G63C C66U	≤ 0.5
C5G C27G C46G A65G	≤ 0.5

Variant	yeast fitness
C5G C27U A57U	≤ 0.5
C5G C27U C46U	0.754
C5G C27U G41C C61U C66G	≤ 0.5
C5G C29A A36G A42C G44A C49U C60U	≤ 0.5
C5G C29G A43C G52A G67A	≤ 0.5
C5G C29G G41C	≤ 0.5
C5G C29U A42C C55U	≤ 0.5
C5G C29U G39A G58C A69U	≤ 0.5
C5G C29U U54G C60G C62U	≤ 0.5
C5G C30A A36G	0.568
C5G C30A C34G	≤ 0.5
C5G C30G	0.523
C5G C30G A65C C66U	≤ 0.5
C5G C30G C31A G50A U54C U59A	0.596
C5G C30G G56C C61U A65C	0.616
C5G C30U A65U	≤ 0.5
C5G C30U U54A	0.601
C5G C31A A45C	≤ 0.5
C5G C31U	0.867
C5G C31U G41C A43C C60G	≤ 0.5
C5G C33A A36C C66U	≤ 0.5
C5G C33A A42G A57G	≤ 0.5
C5G C33A A65U	≤ 0.5
C5G C33A G41C	≤ 0.5

Variant	yeast fitness
C5G C33A G41C U54C	≤ 0.5
C5G C33U A65C G68C	≤ 0.5
C5G C33U G44C	≤ 0.5
C5G C34A	0.702
C5G C34A G39C G52A G58A G63A	≤ 0.5
C5G C34A G50C	≤ 0.5
C5G C34G A40G G48C G63A C66U	≤ 0.5
C5G C34G A69U	≤ 0.5
C5G C34G C49U C55U	≤ 0.5
C5G C34U C66U	≤ 0.5
C5G C46A A57G	0.705
C5G C46A G48A U64G	0.546
C5G C46G	0.751
C5G C46G A65G	0.594
C5G C46U G50A	0.731
C5G C46U G67A	0.683
C5G C55A A57U	0.55
C5G C55G	0.685
C5G C55G A65C G67A	≤ 0.5
C5G C60G C62G G67C A69U	0.654
C5G C66A	0.703
C5G C66U G67A	0.533
C5G G6A C24U	0.577
C5G G6A U47A G68C	0.546

Variant	yeast fitness
C5G G6C	0.718
C5G G6C A21U	0.544
C5G G9A A14C A37G C62G	≤ 0.5
C5G G9A A43G G48C	≤ 0.5
C5G G9A C30G	≤ 0.5
C5G G9A C61U	≤ 0.5
C5G G9C A20G A40C G58A	≤ 0.5
C5G G9C A43G A70U	≤ 0.5
C5G G9C C29U C30U C55A A65G	≤ 0.5
C5G G9C C33A U35C C46U C49U G52C C61U C66U	≤ 0.5
C5G G9C U35G C66U	≤ 0.5
C5G G10A C11G U16G C33G	0.551
C5G G10A C30U A42C A70G	≤ 0.5
C5G G10C A69C	0.556
C5G G10C G52A U54A	0.55
C5G G10C U13G A40G U54A	≤ 0.5
C5G G12A A14G U35A	≤ 0.5
C5G G12A A43G	0.536
C5G G12A C31U C49G	≤ 0.5
C5G G12C C33U G68C	0.612
C5G G12C U19A C31A	≤ 0.5
C5G G17A A20C C49G G63A	≤ 0.5
C5G G17A A20C G52A A65U	≤ 0.5
